High-throughput results (PubChem BioAssay)
STAT1 act = increases IFN-gamma driven STAT1 reporter signal. NIH 3T3 STAT1-luciferase reporter, luminescence; 100% = IFN-gamma alone, no compound. activation (% of control), % at 5.5 µM. 200,000 compounds, 2.6% hits. AID 932;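 active = activation above the screen-wide mean activation plus 3 SD, cut at about 130% in these data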;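 also: raw ratio to IFN-gamma control signal so 100% means no change and 0% no light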
NF-kB expr up = compounds increasing NF-kB expression in human neuronal cells | AID 1239 | fold change at 12.5 µM | NF-kB reporter expression; active compounds read high | 190,000 compounds, 1.6% hits; in the data active = fold change above about 3.3
STAT3 activator = STAT3 signaling activation. U3A cells, IL-6 STAT3-luciferase reporter, luminescence; 100% = signal with IL-6 EC80 alone. activation (% of control), % at 5.6 µM. 190,000 compounds, 0.91% hits. AID 871;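 active = activation above the screen-wide mean of compound activation plus 3 SD, cut at about 130% in these data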;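 also: 0% = background luminescence of wells with medium and substrate only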
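Material: STAT1-lacking human U3A cells, STAT3 luciferase reporter | Benchmarks: IL-6-only wells as 100% reference | Probe or stimulus: IL-6 (33 ng/mL) | Timing: Compound 1 h, then IL-6 6 h at 37 °C | Detection: Luminescence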
STAT3 inh = reduces IL-6 driven STAT3 reporter signal | AID 862 | inhibition, % at 5.5 µM | U3A cells, IL-6 STAT3-luciferase reporter, luminescence; host cell line lacks STAT1 | 190,000 compounds, 0.89% hits;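 active = inhibition above the mean inhibition across all screened compounds plus 3 SD, cut at about 44% in these data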;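 also: 0% = DMSO only wells and 100% = 100 µM nifuroxazide control wells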
STAT1 blocker = STAT1 signaling inhibition. NIH 3T3 STAT1-luciferase reporter, IFN-gamma, luminescence. inhibition, % at 5.5 µM. 200,000 compounds, 0.35% hits. AID 920;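 active = inhibition above a set limit, the mean inhibition across all tested compounds plus 3 SD, cut at about 34% in these data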;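 also: 0% = IFN-gamma with DMSO and 100% = IFN-gamma with 300 µM nifuroxazide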
APP 5'UTR act = activates APP 5'UTR luciferase reporter; SH-SY5Y APP 5'UTR luciferase reporter, luminescence; zero percent = DMSO vehicle wells; 190,000 compounds, 1% hits; activation, % at 2 µM;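 active = activation above a set limit, based on mean plus 3 SD of controls, cut at about 140% in these data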
Starred values were filed as active, the others as inactive; / = no result shown. Compounds with a hit are over-represented: about 4.9% of the library has one in this group of screens.

SMILES	STAT1 act	NF-kB expr up	STAT3 activator	STAT3 inh	STAT1 blocker	APP 5'UTR act
CC(C)(C)CC(=O)Nc1nnc(SCC(=O)Nc2ccccc2F)s1	97	1.2	97	7	2	6
c1ccc(-n2ncc3c2ncn2nc(-c4ccco4)nc32)cc1	137*	2	86	20	-41	93
Cc1cc(N2CCCC2)ccc1/C=C1\NC(=S)N(C)C1=O	129*	2.2	86	21	-34	54
COc1cc(-c2nc3ccccn3c2/N=C/c2cc(OC)c(OC)c(OC)c2)ccc1O	106	/	100	10	-7	8
CCCCCOC(=O)NCC(O)c1ccccc1 (stereo not given)	144*	2.9	103	2	-49	105
CS(=O)(=O)N1CCN(c2ccc(NC(=O)c3ccc(Br)o3)cc2)CC1	130*	1.9	99	5	-33	27
CC(C)(C)C(=O)CSc1nnc(Nc2ccccc2)s1	130*	1.8	113	-10	-35	16
CCC(CC)C(=O)NCCc1cc2ccc(C)cc2[nH]c1=O	108	1.1	100	5	-8	5
COc1ccccc1-c1ccc(SCc2ccccc2F)nn1	129*	1.8	96	8	-32	37
CC(=O)Nc1ccc(C(=O)Nc2ccc3c(c2)OCO3)cc1	108	1.6	101	5	-9	9
COc1cccc(C(=O)Nc2ccc(C(F)(F)F)n(C)c2=O)c1	123	1.3	84	22	-25	136*
COc1ccc(C(=O)NC(=S)N2CCNC(=O)C2)cc1Br	107	0.88	108	-6	-10	-6
CC1=NN(C(=O)COc2ccccc2C)C(O)(c2ccc(Cl)cc2)C1 (stereo not given)	105	0.73	102	3	-5	-4
CN1CCN(/N=C/c2ccc(Br)cc2)CC1	129*	2	100	3	-32	28
O=c1c(Cc2c(F)cccc2Cl)c(O)ccn1CCc1ccccn1	97	1.4	113	-2	2	28
O=C(CC1NC(=O)NC1=O)Nc1ccc(Cl)cc1 (stereo not given)	100	1	101	2	0	15
O=C(O)C1SCCN1S(=O)(=O)c1ccc(N=NN2CCOCC2)cc1 (stereo not given)	100	1.2	102	1	-3	-9
COCc1ccc(C(=O)NC(C)c2cnn(-c3ccccc3C)c2C)o1 (stereo not given)	99	1.1	103	1	0	7
CC(=O)NC12CC3CC(C1)CC(C(=O)OCC(=O)Nc1ncc(Cl)c(C)c1Cl)(C3)C2	108	1.1	99	6	-10	9
CCN(CC)c1ccc(NC(=O)COC(=O)/C=C/c2nc3ccccc3s2)cc1	102	0.9	102	-8	-2	-10
Cc1ccccc1-c1nnc(-c2ccccc2C)o1	130*	3.7*	102	2	-33	21
COc1ccc2oc(C(=O)NCCC(C)C)c(C)c2c1	135*	1	93	11	-41	139*
CC(=O)Nc1ccc2nc(NC(=O)COc3ccccc3C)sc2c1	111	0.73	101	10	-13	16
CC(C(=O)NCc1ccc(F)cc1)c1ccc([N+](=O)[O-])cc1 (stereo not given)	97	1.1	98	6	1	-13
Cc1cccc(C)c1NC(=S)N1CCC(c2ccccc2)C1 (stereo not given)	98	1	96	11	3	3
SMILES	STAT1 act	NF-kB expr up	STAT3 activator	STAT3 inh	STAT1 blocker	APP 5'UTR act
O=C(CN1C(=O)CCC1=O)Nc1cccc(NC(=O)CN2C(=O)CCC2=O)c1	97	0.99	97	9	0	-3
CC(C)(C)c1ccc(/C=N/Nc2cccc(C(=O)O)c2)cc1	66	6.9*	64	46*	38*	85
Clc1ccc(/C=N/Nc2ccccn2)cc1	135*	2.5	83	25	-35	31
CCOC(=O)C1(CCc2ccccc2)CCN(C(=O)CCn2cncn2)CC1	139*	/	109	-5	-46	41
CCCCNc1c(N)n(CCCC)c(=O)[nH]c1=O	95	1.2	102	-3	5	-10
O=C(N/N=C/c1ccc([N+](=O)[O-])cc1)c1[nH]ncc1Br	131*	1.6	90	16	-36	94
Cc1ccc(SCc2cc(=O)[nH]c(Nc3nc(C)c4ccc(C)cc4n3)n2)cc1	94	0.9	99	1	7	3
COc1cc(CNc2ccc(N3CCCC3)cc2)ccc1OCc1ccccc1	121	1.1	134*	-31	-24	84
c1ccc(-c2cnc(CSc3nnc4ccccn34)o2)cc1	137*	2.5	102	2	-38	130
CCOc1ccc(C(=O)Nc2ccc(C(F)(F)F)n(C)c2=O)cc1	105	1.2	77	30	-5	-12
